Measurements from paper PMC6605687 (The Journal of General Physiology, 2019).
Numbering of substitutions follows the chain as printed. Like-named read-outs stand apart in the source and are kept apart here.

Tests used:
Format in all cases: cell-based
rP2X2 Arg290Lys = target: T1, rP2X2 Arg290Lys (Rattus norvegicus, UniProt P49653, R290K); test: Two-electrode voltage clamp, oocytes expressing rP2X2 Arg290Lys
T1 sequence (P49653 1-472 R290K): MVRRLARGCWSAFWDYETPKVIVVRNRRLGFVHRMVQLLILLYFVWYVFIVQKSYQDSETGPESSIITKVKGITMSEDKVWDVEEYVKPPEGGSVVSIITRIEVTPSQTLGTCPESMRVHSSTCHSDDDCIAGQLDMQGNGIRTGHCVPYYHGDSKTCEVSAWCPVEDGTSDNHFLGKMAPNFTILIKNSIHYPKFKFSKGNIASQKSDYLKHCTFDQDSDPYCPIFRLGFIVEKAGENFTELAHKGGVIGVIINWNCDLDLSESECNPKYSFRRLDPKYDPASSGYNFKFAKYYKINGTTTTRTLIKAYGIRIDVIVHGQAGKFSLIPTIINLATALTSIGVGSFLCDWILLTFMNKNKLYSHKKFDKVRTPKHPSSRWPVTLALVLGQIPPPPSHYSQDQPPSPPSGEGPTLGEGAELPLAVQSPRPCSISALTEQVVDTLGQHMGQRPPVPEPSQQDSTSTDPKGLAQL
Procedure, shortened: (§1)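 Mutations were made by site-directed mutagenesis. Xenopus oocytes were injected with rP2X2 mRNA and incubated in L-15 at 18°C. Two-electrode voltage clamp was done 1–2 days later at −40 mV under ND96 perfusion (pH 7.4). ATP concentration-response currents were normalised and fitted to a one-component Hill equation for EC50 and Hill coefficient. Results are mean ± SEM, tested by one-way ANOVA with Dunnett's test against WT.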

rP2X2 Lys71Arg = target: T2, rP2X2 Lys71Arg (Rattus norvegicus, UniProt P49653, K71R); test: Two-electrode voltage clamp, oocytes expressing rP2X2 Lys71Arg
T2 sequence (P49653 1-472 K71R): T1 sequence (P49653 1-472 R290K) with K71R, K290R
Procedure, shortened: as §1

rP2X2 Lys69Arg = target: T3, rP2X2 Lys69Arg (Rattus norvegicus, UniProt P49653, K69R); test: Two-electrode voltage clamp, oocytes expressing rP2X2 Lys69Arg
T3 sequence (P49653 1-472 K69R): T1 sequence (P49653 1-472 R290K) with K69R, K290R

rP2X2 Thr184Val = target: T4, rP2X2 Thr184Val (Rattus norvegicus, UniProt P49653, T184V); test: Two-electrode voltage clamp, oocytes expressing rP2X2 Thr184Val
T4 sequence (P49653 1-472 T184V): T1 sequence (P49653 1-472 R290K) with T184V, K290R
Procedure, shortened: as §1

rP2X2 Lys69Gln = target: T5, rP2X2 Lys69Gln (Rattus norvegicus, UniProt P49653, K69Q); test: Two-electrode voltage clamp, oocytes expressing rP2X2 Lys69Gln; conditions: for EC50: EC50, Lys69Gln
T5 sequence (P49653 1-472 K69Q): T1 sequence (P49653 1-472 R290K) with K69Q, K290R
Procedure, shortened: as §1

Nc1ncnc2c1ncn2[C@@H]1O[C@H](COP(=O)(O)OP(=O)(O)OP(=O)(O)O)[C@@H](O)[C@H]1O [ATP, Adenosine 5′-triphosphate]
EC50 (rP2X2 Arg290Lys): 0.46 ± 0.06 mM
EC50 (rP2X2 Lys71Arg): 0.37 ± 0.04 mM
EC50 (rP2X2 Lys69Arg): > 5 mM
EC50 (rP2X2 Lys69Arg; mean ± SEM): 6 mM
EC50 (rP2X2 Thr184Val): 3.2 mM
Fold increase in EC50 (reduction in sensitivity), Thr184Val versus WT (rP2X2 Thr184Val; Thr184Val compared with WT): 100 fold
EC50 (rP2X2 Lys69Gln): > 5 mM
EC50 (rP2X2 Lys69Gln; mean ± SEM): 16.6 mM
nH (Hill coefficient) (rP2X2 Lys69Gln; Lys69Gln): 2.4 ± 0.1
